Data set [1] in a line: Cytotoxicity in the HCoV 229E CPE assay. It counts as cell-based. To be noted: human, MRC5 cells, not infected. Summed up:
(§1)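 Uninfected MRC5 human fetal lung fibroblasts seeded at 20,000 cells/well; test compound in cell assay medium as 3-fold serial dilutions to 8 concentrations, duplicate wells. Untreated cell controls run in parallel. Cytotoxicity expressed as percentage viability, with CC50 derived from this.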

For a further data set, the system named is HCoV 229E. Put plainly: HCoV 229E qPCR assay in MRC5 cells. It is filed as cell-based, human coronavirus 229E. To be noted: read-out: HCoV 229E qPCR assay EC50, 200 TCID50, 2 days, viral RNA. Summed up: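 MRC5 human fetal lung fibroblasts seeded at 20,000 cells/well received test compound (3-fold serial dilutions to 8 concentrations, duplicate wells) in cell assay medium and were infected with 200 TCID50 HCoV 229E. Viral RNA was quantified by qPCR following a previously published protocol. Uninfected untreated and infected untreated controls ran in parallel. Percentage inhibition was recorded; EC50 is the concentration giving 50% of maximal effect.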

Data set [2] is described as follows: Cytotoxicity in the HCoV 229E qPCR assay. It is filed as cell-based. To be noted: human, MRC5 cells, not infected. Summed up:
as §1
Background: In qPCR the cycle at which signal appears reflects the starting amount.

For data set [3] the following is noted: a patient with MS; cited from earlier work.
For data set [4], the system named is COVID-19-related lethality. To be noted: meta-regression, patients with MS and COVID-19, N = 5634, P = 0.035; cited from earlier work.

Where “and” joins values, the source holds several entries; their conditions need not be identical. Identical values can stand only once.

We go through 3 molecules from paper PMC9682045 (Biochemistry and Biophysics Reports, 2022).

In turn, `CCC(CC)COC(=O)[C@H](C)N[P@](=O)(OC[C@H]1O[C@@](C#N)(c2ccc3c(N)ncnn23)[C@H](O)[C@@H]1O)Oc1ccccc1` [Remdesivir (blinded), remdesivir] displayed a half-maximal cytotoxic concentration (CC50) at 3 days in data set [1] above 100 µM. Also, in the data set with HCoV 229E, the half-maximal effective concentration (EC50) was below 0.046 µM. In data set [2], this molecule returned a CC50 at 2 days above 100 µM.
`C/C(O)=C(\C#N)C(=O)Nc1ccc(C(F)(F)F)cc1` [Teriflunomide, teriflunomide] came in with a CC50 at 3 days in data set [1] above 100 µM. In addition, the half-maximal cytotoxic concentration (CC50) at 2 days in data set [2] is above 100 µM. Further, the plasma concentration in data set [3] was 130 μM and 35 mg/L. In data set [4], the “protective effect on COVID-19-related lethality (β)” value is given as −0.11.
`Cc1oncc1C(=O)Nc1ccc(C(F)(F)F)cc1` [Leflunomide, leflunomide] returned a 50% cytotoxic concentration (CC50) at 3 days in data set [1] above 100 µM. The 50% cytotoxic concentration (CC50) at 2 days in data set [2] is above 100 µM.

In general, CC50 refers to the concentration giving 50% cytotoxicity. A word on the EC50: it is the concentration needed to bring the measured effect to its halfway point.
